Reference: article PMC2921709 (ChemMedChem, 2010)

How the values were obtained:
[1] = system: Bovine brain tubulin (colchicine site); experiment: Inhibition of [3H]colchicine binding to tubulin; conditions: tubulin 1 μM, [3H]colchicine 5 μM
HL-60 = experiment: MTT growth inhibition, HL-60 promyelocytic leukemia cells; assay type: cell-based, human; conditions: Homo sapiens, HL-60, 72 h, read-out: GI50 HL-60
In short: (§1)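 Cells seeded at 8 × 10^3 per well in 96-well plates and held 18 h at 37 °C, 5% CO2. Medium then replaced with test compound in complete medium at various concentrations for 72 h continuous exposure. Viability read by MTT. GI50 is the concentration giving 50% proliferation inhibition, from dose–response curves; mean ± SE of ≥3 independent experiments. Media: leukemia lines in RPMI-1640; solid-tumour lines in DMEM with penicillin G 115 U mL−1, streptomycin and 10% FBS.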

IGROV = experiment: MTT growth inhibition, IGROV ovarian cancer cells; assay type: cell-based, human; conditions: Homo sapiens, IGROV, 72 h, read-out: GI50 IGROV
In short: as §1

solid tumor cells = experiment: MTT growth inhibition, solid tumor cell lines; assay type: cell-based; conditions: Homo sapiens, 72 h, read-out: GI50, solid tumor cells
In short: as §1

Bovine brain tubulin = experiment: Inhibition of tubulin polymerization; assay type: biochemical; conditions: read-out: Tubulin Assembly IC50; tubulin 10 μM; 20 min incubation; ± SD
MCF-7 = experiment: MTT growth inhibition, MCF-7 breast adenocarcinoma cells; assay type: cell-based, human; conditions: Homo sapiens, MCF7, 72 h, read-out: GI50 MCF-7
In short: as §1

Jurkat cells [2] = experiment: Flow cytometric cell-cycle analysis; assay type: cell-based, human
In short: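 Jurkat cells in exponential growth, 5 × 10^5 per sample, exposed to test compound at various concentrations for 24 h. Cells fixed in ice-cold 70% ethanol, treated with lysis buffer containing RNase A and 0.1% Triton X-100, then stained with PI. DNA content measured by flow cytometry and phases assigned from DNA histograms. Mean ± SEM of two independent experiments.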

Bcl-2 in Jurkat cells = experiment: Flow cytometric analysis of Bcl-2 expression; assay type: cell-based, human; conditions: 24 and 48 h, flow cytometry
In short: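 Jurkat cells incubated with test compound for 24 and 48 h, then pelleted and permeabilised with a Fix&Perm kit. Labelled with FITC-conjugated anti-Bcl-2 monoclonal antibody, washed and analysed by flow cytometry. Mean ± SEM of two independent experiments.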

Hep G2 = experiment: MTT growth inhibition, HepG2 hepatoma cells; assay type: cell-based, human; conditions: Homo sapiens, HepG2, 72 h, read-out: GI50 Hep G2
In short: as §1

[3] = system: caspase-3 in Jurkat cells; experiment: Caspase-3 activation by flow cytometry; assay type: cell-based, human; conditions: time- and concentration-dependent
Jurkat cells [4] = experiment: Annexin V-FITC/PI apoptosis assay; assay type: cell-based, human; conditions: 24 h treatment
In short: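 Jurkat cells exposed to test compound at various concentrations for 24 or 48 h, then harvested. Co-labelled with annexin V–FITC and PI and analysed by flow cytometry (excitation 488 nm; emission 525 and 585 nm). Reported as mean percentage of annexin-V-positive cells ± SEM, three independent experiments.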

ML2 = experiment: MTT growth inhibition, ML-2 myeloid leukemia cells; assay type: cell-based, human; conditions: Homo sapiens, ML-2, 72 h, read-out: GI50 ML2
In short: as §1

HT-29 = experiment: MTT growth inhibition, HT-29 colon adenocarcinoma cells; assay type: cell-based, human; conditions: Homo sapiens, HT-29, 72 h, read-out: GI50 HT-29
In short: as §1

RS 4;11 = experiment: MTT growth inhibition, RS 4; assay type: cell-based, human; conditions: Homo sapiens, RS4-11, 72 h, read-out: GI50 RS 4;11
In short: as §1

Jurkat = experiment: MTT growth inhibition, Jurkat T-leukemia cells; assay type: cell-based, human; conditions: Homo sapiens, Jurkat, 72 h, read-out: GI50 Jurkat
In short: as §1

Jurkat cells [5] = experiment: Mitochondrial ROS production; assay type: cell-based, human; conditions: 24 and 48 h
In short: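 Jurkat cells treated with test compound for 24 or 48 h, pelleted, then loaded in HBSS with hydroethidine (HE) or H2-DCFDA for 30 min at 37 °C. Cells re-pelleted into HBSS and read by flow cytometry: 488 nm excitation, emission 585 nm (HE) and 530 nm (DCF). Fluorescence intensity given as % of untreated control; mean ± SEM, three independent experiments.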

Jurkat cells [6] = experiment: Mitochondrial membrane potential; assay type: cell-based, human; conditions: 0.5 and 0.1 μM, 24 and 48 h
In short: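 After treatment, Jurkat cells were pelleted and resuspended in HBSS containing JC-1, then kept 10 min at 37 °C. They were spun again, taken up in HBSS and read by flow cytometry. Polarised mitochondria give red JC-1 aggregates (590 nm); depolarisation gives green monomers (530 nm).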

leukemia cells = experiment: MTT growth inhibition, leukemia cell lines; assay type: cell-based, human; conditions: Homo sapiens, 72 h, read-out: GI50, leukemia cells
In short: as §1

ARO = experiment: MTT growth inhibition, ARO anaplastic thyroid cells; assay type: cell-based, human; conditions: Homo sapiens, Thyroid cell, 72 h, read-out: GI50 ARO
In short: as §1

HeLa = experiment: MTT growth inhibition, HeLa cervix carcinoma cells; assay type: cell-based, human; conditions: Homo sapiens, HeLa, 72 h, read-out: GI50 HeLa
In short: as §1

K562 = experiment: MTT growth inhibition, K562 chronic myelogenous leukemia cells; assay type: cell-based, human; conditions: Homo sapiens, K562, 72 h, read-out: GI50 K562
In short: as §1

COc1cc(Cn2ccc3c4c(=O)cc(-c5ccccc5)[nH]c4ccc32)cc(OC)c1OC [Compound 12, 7-Phenyl-3-(3,4,5-trimethoxybenzyl)-3H-pyrrolo[3,2-f]quinolin-9(6H)-one]
Colchicine Binding Inhibition [%], 5 μM ([1]; compound 5 μM): 30 ± 4% | Colchicine Binding Inhibition [%], 50 μM ([1]; compound 50 μM): 56 ± 2% | GI50 (HL-60): 2 ± 0.1 nM | GI50 (IGROV): 850 ± 200 nM | GI50 (solid tumor cells): 400 to 1400 nM | IC50 (Bovine brain tubulin): 1400 ± 200 nM | GI50 (MCF-7): 1400 ± 500 nM | arrest in G2/M phase (cell population) (Jurkat cells [2]; 24 h, 0.25 μM, control 9.4 %): 65% | effect on cell-cycle progression (G2/M arrest, in words) (Jurkat cells [2]; 24 h treatment): clear G2/M arrest pattern in a concentration-dependent manner | Bcl-2 expression, in words (Bcl-2 in Jurkat cells): decrease Bcl-2 expression | GI50 (Hep G2): 950 ± 150 nM | caspase-3 activation, in words [3]: activate caspase-3 | induction of apoptotic (annexin-V-positive) cells, in words (Jurkat cells [4]): remarkable induction of apoptotic cells | GI50 (ML2): 10 ± 2 nM | GI50 (HT-29): 450 ± 100 nM | GI50 (RS 4;11): 1 ± 0.1 nM | GI50 (Jurkat): 3 ± 0.1 nM | ROS production (HE, H2-DCFDA), in words (Jurkat cells [5]): induced the production of ROS relative to control cells | percentage of cells with low ΔΨmt (JC-1), in words (Jurkat cells [6]): significant increase in the percentage of cells with low ΔΨmt | GI50 (leukemia cells): 0.5 to 10 nM | GI50 (ARO): 580 ± 150 nM | GI50 (HeLa): 400 ± 50 nM | GI50 (K562): 30 ± 7 nM
